Columns and labels:
[1] = Antitumor activity against mouse Gardner lymphosarcoma allografted in C3H mouse assessed as tumor growth inhibition at 0.10 mg/kg, ip administered daily for 8 to 10 days; assay type: functional; details: route intraperitoneal, read-out: TGI
Method in brief: (§1)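 Gardner lymphosarcoma in C3H mice; sulfate salts unless noted, given ip daily for 8–10 days, treatment starting 8 days after tumor implantation. Tumor growth inhibition scored as –, 0–25%; +, 26–50%; ++, 51–75%; +++, 76–100%; T, lethal to ≥5 of 10 animals per group. Average of one or more tests.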

[2] = tested on: Mus musculus; assay: Toxicity in C3H mouse allografted with mouse Gardner lymphosarcoma assessed as lethality at 0.20 mg/kg, ip administered daily for 8 to 10 days; assay type: organism-based; parameters: dose 0.2 mg/kg, route intraperitoneal; details: in vivo, 0.2 mg/kg
Method in brief: (§2)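 Tumor-bearing mice given sulfate salts ip daily for 8–10 days; values are the average of one or more tests. Toxic means lethal to ≥5 of 10 animals per group.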

[3] = tested on: Mus musculus; assay: Toxicity in C3H mouse allografted with mouse Gardner lymphosarcoma assessed as lethality at 0.40 mg/kg, ip administered daily for 8 to 10 days; assay type: organism-based; parameters: dose 0.4 mg/kg, route intraperitoneal; details: in vivo, 0.4 mg/kg; method in brief: as §2
[4] = Antitumor activity against mouse Ridgway osteogenic sarcoma allografted in AKR mouse assessed as tumor growth inhibition at 0.05 mg/kg, ip administered daily for 8 to 10 days compound treatment commenced 8 days after tumor implantation; assay type: functional; details: route intraperitoneal, read-out: TGI
[5] = Antitumor activity against mouse Ridgway osteogenic sarcoma allografted in AKR mouse assessed as tumor growth inhibition at 0.10 mg/kg, ip administered daily for 8 to 10 days compound treatment commenced 8 days after tumor implantation; assay type: functional; details: route intraperitoneal, read-out: TGI
[6] = tested on: Mus musculus; assay: Toxicity in AKR mouse allografted with mouse Ridgway osteogenic sarcoma assessed as lethality at 0.20 mg/kg, ip administered daily for 8 to 10 days compound treatment commenced 8 days after tumor implantation; assay type: organism-based; parameters: dose 0.2 mg/kg, route intraperitoneal; details: in vivo, 0.2 mg/kg; method in brief: as §2
[7] = tested on: Mus musculus; assay: Toxicity in AKR mouse allografted with mouse Ridgway osteogenic sarcoma assessed as lethality at 0.40 mg/kg, ip administered daily for 8 to 10 days compound treatment commenced 8 days after tumor implantation; assay type: organism-based; parameters: dose 0.4 mg/kg, route intraperitoneal; details: in vivo, 0.4 mg/kg; method in brief: as §2
[8] = Antitumor activity against mouse Gardner lymphosarcoma allografted in C3H mouse assessed as tumor growth inhibition at 0.20 mg/kg, ip administered daily for 8 to 10 days; assay type: functional; details: route intraperitoneal, read-out: TGI; method in brief: as §1
[9] = Antitumor activity against mouse Gardner lymphosarcoma allografted in C3H mouse assessed as tumor growth inhibition at 0.40 mg/kg, ip administered daily for 8 to 10 days; assay type: functional; details: route intraperitoneal, read-out: TGI; method in brief: as §1
[10] = Antitumor activity against mouse Ridgway osteogenic sarcoma allografted in AKR mouse assessed as tumor growth inhibition at 0.30 mg/kg, ip administered daily for 8 to 10 days compound treatment commenced 8 days after tumor implantation; assay type: functional; details: route intraperitoneal, read-out: TGI
[11] = Dissociation constant, pKa of the compound; assay type: physicochemical
Method in brief: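 Electrometric titration in 66% aqueous DMF.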

[12] = Antitumor activity against mouse Gardner lymphosarcoma allografted in C3H mouse assessed as tumor growth inhibition at 0.5 mg/kg, ip administered daily for 8 to 10 days; assay type: functional; details: route intraperitoneal, read-out: TGI; method in brief: as §1
[13] = Antitumor activity against mouse Gardner lymphosarcoma allografted in C3H mouse assessed as tumor growth inhibition at 0.25 mg/kg, ip administered daily for 8 to 10 days; assay type: functional; details: route intraperitoneal, read-out: TGI; method in brief: as §1
[14] = Antitumor activity against mouse Gardner lymphosarcoma allografted in C3H mouse assessed as tumor growth inhibition at 0.125 mg/kg, ip administered daily for 8 to 10 days; assay type: functional; details: route intraperitoneal, read-out: TGI; method in brief: as §1
[15] = Antitumor activity against mouse Ridgway osteogenic sarcoma allografted in AKR mouse assessed as tumor growth inhibition at 0.20 mg/kg, ip administered daily for 8 to 10 days compound treatment commenced 8 days after tumor implantation; assay type: functional; details: route intraperitoneal, read-out: TGI
[16] = Antitumor activity against mouse Ridgway osteogenic sarcoma allografted in AKR mouse assessed as tumor growth inhibition at 0.40 mg/kg, ip administered daily for 8 to 10 days compound treatment commenced 8 days after tumor implantation; assay type: functional; details: route intraperitoneal, read-out: TGI
[17] = Antitumor activity against mouse Gardner lymphosarcoma allografted in C3H mouse assessed as tumor growth inhibition at 0.05 mg/kg, ip administered daily for 8 to 10 days; assay type: functional; details: route intraperitoneal, read-out: TGI; method in brief: as §1
[18] = tested on: B16; assay: Antitumor activity against mouse B16 cells allografted in C57BL/6 mouse assessed as prolongation of host survival at 0.60 mg/kg, ip administered on days 1,5 and 9; assay type: functional; details: route intraperitoneal
Method in brief: (§3)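 B16 melanoma cells (10⁶ inoculum) implanted ip in C57BL/6 mice; groups of 10. Sulfate salts unless noted, given ip on days 1, 5 and 9. Single test. Survival prolongation is expressed as percent versus controls, with survivors counted on day 60. Toxic means deaths of ≥5 of 10 animals before the first control death.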

[19] = tested on: B16; assay: Antitumor activity against mouse B16 cells allografted in C57BL/6 mouse assessed as prolongation of host survival at 0.90 mg/kg, ip administered on days 1,5 and 9; assay type: functional; details: route intraperitoneal; method in brief: as §3
[20] = tested on: B16; assay: Antitumor activity against mouse B16 cells allografted in C57BL/6 mouse assessed as prolongation of host survival at 1.20 mg/kg, ip administered on days 1,5 and 9; assay type: functional; details: route intraperitoneal; method in brief: as §3
[21] = Antitumor activity against mouse P1534 cells allografted in DBA2 mouse assessed as tumor growth inhibition at 0.10 mg/kg, ip administered daily for 8 to 10 days; assay type: functional; details: route intraperitoneal, read-out: TGI
Method in brief: (§4)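 P1534(J) leukemia implanted sc in DBA2 mice; sulfate salts dosed ip daily for 8–10 days. Growth inhibition scored –, 0–25%; +, 26–50%; ++, 51–75%; +++, 76–100%; T, lethal to ≥5 of 10 animals per group. Average of one or more tests.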

[22] = Toxicity in iv dosed mouse assessed as lethality; assay type: organism-based; details: in vivo
[23] = tested on: CHO; assay: Mitotic arrest in CHO cells assessed as increase in cell accumulation at 0.2 ug/ml; assay type: functional, Cricetulus griseus
Method in brief: (§5)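 Chinese hamster ovary cells in tissue culture, scored for mitotic arrest as increase in cells in mitotic arrest over control: +++, 40–50%; ++, 15–40%; +, 10–15%; ±, 7–10%; –, 3–7%. Cytotoxicity noted separately.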

[24] = tested on: CHO; assay: Mitotic arrest in CHO cells assessed as increase in cell accumulation at 0.02 ug/ml; assay type: functional, Cricetulus griseus; method in brief: as §5
[25] = tested on: CHO; assay: Mitotic arrest in CHO cells assessed as increase in cell accumulation at 0.002 ug/ml; assay type: functional, Cricetulus griseus; method in brief: as §5
[26] = Antitumor activity against mouse P1534 cells allografted in DBA2 mouse assessed as tumor growth inhibition at 0.20 mg/kg, ip administered daily for 8 to 10 days; assay type: functional; details: route intraperitoneal, read-out: TGI; method in brief: as §4
[27] = Antitumor activity against mouse P1534 cells allografted in DBA2 mouse assessed as tumor growth inhibition at 0.40 mg/kg, ip administered daily for 8 to 10 days; assay type: functional; details: route intraperitoneal, read-out: TGI; method in brief: as §4
[28] = tested on: Mus musculus; assay: Toxicity in C57BL/6 mouse allografted with mouse B16 cells assessed as animal death at 0.60 mg/kg, ip administered on days 1,5 and 9; assay type: organism-based; parameters: dose 0.6 mg/kg, route intraperitoneal; details: in vivo, 0.6 mg/kg; method in brief: as §3
[29] = tested on: Mus musculus; assay: Toxicity in C57BL/6 mouse allografted with mouse B16 cells assessed as animal death at 0.90 mg/kg, ip administered on days 1,5 and 9; assay type: organism-based; parameters: dose 0.9 mg/kg, route intraperitoneal; details: in vivo, 0.9 mg/kg; method in brief: as §3
[30] = tested on: Mus musculus; assay: Toxicity in C57BL/6 mouse allografted with mouse B16 cells assessed as animal death at 1.20 mg/kg, ip administered on days 1,5 and 9; assay type: organism-based; parameters: dose 1.2 mg/kg, route intraperitoneal; details: in vivo, 1.2 mg/kg; method in brief: as §3

Compound | inhibition in vivo at 0.1 mg/kg [1] | inhibition in vivo at 0.05 mg/kg [4] | inhibition in vivo at 0.1 mg/kg [5] | inhibition in vivo at 0.2 mg/kg [8] | inhibition in vivo at 0.4 mg/kg [9] | inhibition in vivo at 0.2 mg/kg [15] | inhibition in vivo at 0.4 mg/kg [16] | further results
CC[C@]1(O)C[C@H]2CN(CCc3c([nH]c4ccccc34)[C@@](C(=O)OC)(c3cc4c(cc3OC)N(C)[C@H]3[C@@](O)(C(=O)NC(C)C)[C@H](O)[C@]5(CC)C=CCN6CC[C@]43[C@@H]65)C2)C1.O=S(=O)(O)O | 0% | 0% | 76% | – | – | – | – | Activity [2]: Toxic; Activity [3]: Toxic; Activity [6]: Toxic; Activity [7]: Toxic
CC[C@]1(O)C[C@H]2CN(CCc3c([nH]c4ccccc34)[C@@](C(=O)OC)(c3cc4c(cc3OC)N(C)[C@H]3[C@@](O)(C(=O)NCCN)[C@H](O)[C@]5(CC)C=CCN6CC[C@]43[C@@H]65)C2)C1 | – | – | 0% | 0% | 0% | – | – | inhibition in vivo at 0.3 mg/kg [10]: 0%; pKa [11]: 9.48
CC[C@]1(O)C[C@H]2CN(CCc3c([nH]c4ccccc34)[C@@](C(=O)OC)(c3cc4c(cc3OC)N(C)[C@H]3[C@@](O)(C(=O)NCCNC(C)=O)[C@H](O)[C@]5(CC)C=CCN6CC[C@]43[C@@H]65)C2)C1 | 76% | – | – | 76% | 76% | – | – | inhibition in vivo at 0.5 mg/kg [12]: 76%; inhibition in vivo at 0.25 mg/kg [13]: 76%; inhibition in vivo at 0.125 mg/kg [14]: 51%
CC[C@]1(O)C[C@H]2CN(CCc3c([nH]c4ccccc34)[C@@](C(=O)OC)(c3cc4c(cc3OC)N(C)[C@H]3[C@@](O)(C(=O)NCCN(C)C)[C@H](O)[C@]5(CC)C=CCN6CC[C@]43[C@@H]65)C2)C1 | – | – | – | 0% | 0% | 0% | 51% | pKa [11]: 8.5
CC[C@]1(O)C[C@H]2CN(CCc3c([nH]c4ccccc34)[C@@](C(=O)OC)(c3cc4c(cc3OC)N(C)[C@H]3[C@@](O)(C(=O)NCCO)[C@H](O)[C@]5(CC)C=CCN6CC[C@]43[C@@H]65)C2)C1.O=S(=O)(O)O | 76% | 51% | 76% | 76% | 76% | 76% | 76% | inhibition in vivo at 0.05 mg/kg [17]: 76%; survival at 0.6 mg/kg [18]: 51%; survival at 0.9 mg/kg [19]: 97%; survival at 1.2 mg/kg [20]: 93%; inhibition in vivo at 0.1 mg/kg [21]: 51%; LD50 [22]: 4.4 mg/kg; Activity [23]: 15%; Activity [24]: 15%; Activity [25]: 3%
CC[C@]1(O)C[C@H]2CN(CCc3c([nH]c4ccccc34)[C@@](C(=O)OC)(c3cc4c(cc3OC)N(C)[C@H]3[C@@](O)(C(=O)NCCCO)[C@H](O)[C@]5(CC)C=CCN6CC[C@]43[C@@H]65)C2)C1 | – | 26% | 76% | 51% | 76% | 76% | 76% | inhibition in vivo at 0.2 mg/kg [26]: 76%; inhibition in vivo at 0.4 mg/kg [27]: 76%
CC[C@]1(O)C[C@H]2CN(CCc3c([nH]c4ccccc34)[C@@](C(=O)OC)(c3cc4c(cc3OC)N(C)[C@H]3[C@@](O)(C(=O)NCCOC)[C@H](O)[C@]5(CC)C=CCN6CC[C@]43[C@@H]65)C2)C1.O=S(=O)(O)O | 0% | – | – | 0% | – | – | – | Activity [28]: Toxic; Activity [29]: Toxic; Activity [30]: Toxic
CC[C@]1(O)C[C@H]2CN(CCc3c([nH]c4ccccc34)[C@@](C(=O)OC)(c3cc4c(cc3OC)N(C)[C@H]3[C@@](O)(C(=O)NCCNC(C)=O)[C@H](OC(C)=O)[C@]5(CC)C=CCN6CC[C@]43[C@@H]65)C2)C1 | – | – | – | – | – | – | – | inhibition in vivo at 0.5 mg/kg [12]: 76%; inhibition in vivo at 0.25 mg/kg [13]: 51%; inhibition in vivo at 0.125 mg/kg [14]: 0%
